The values below come from BindingDB's records for doi:10.1016/j.bmcl.2018.12.060 (Yanbian University College of Pharmacy, 2019).

Where only a bound is given, the exact number is not on record here.

Hypoxia-inducible factor 1-alpha, sequence (Q16665 whole entry): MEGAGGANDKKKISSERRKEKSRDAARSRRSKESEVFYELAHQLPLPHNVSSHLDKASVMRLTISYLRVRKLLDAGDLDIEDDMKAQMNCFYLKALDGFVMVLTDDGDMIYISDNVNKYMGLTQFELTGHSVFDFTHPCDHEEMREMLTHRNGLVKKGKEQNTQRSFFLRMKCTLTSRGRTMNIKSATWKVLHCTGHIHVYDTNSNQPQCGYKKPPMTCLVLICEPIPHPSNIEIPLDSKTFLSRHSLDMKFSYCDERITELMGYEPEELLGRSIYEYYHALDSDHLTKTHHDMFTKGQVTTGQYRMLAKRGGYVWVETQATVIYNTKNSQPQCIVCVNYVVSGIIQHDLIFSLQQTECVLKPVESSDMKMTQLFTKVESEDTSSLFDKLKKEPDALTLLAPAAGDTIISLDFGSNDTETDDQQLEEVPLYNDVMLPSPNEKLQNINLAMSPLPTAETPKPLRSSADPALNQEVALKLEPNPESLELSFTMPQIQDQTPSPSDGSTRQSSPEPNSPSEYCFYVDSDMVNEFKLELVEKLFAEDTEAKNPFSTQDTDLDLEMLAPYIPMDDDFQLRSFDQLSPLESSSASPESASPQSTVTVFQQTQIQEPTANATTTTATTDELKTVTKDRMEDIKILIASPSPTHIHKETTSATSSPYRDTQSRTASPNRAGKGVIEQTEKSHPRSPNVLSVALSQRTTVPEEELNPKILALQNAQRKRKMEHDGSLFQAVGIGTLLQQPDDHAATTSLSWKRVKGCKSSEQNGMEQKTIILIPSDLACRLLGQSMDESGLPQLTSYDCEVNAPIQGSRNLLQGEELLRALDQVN

This assay addresses Hypoxia-inducible factor 1-alpha (Homo sapiens, UniProt Q16665). The experiment in a line: Inhibition of HIF1alpha transcriptional activity in human Hep3B cells after 24 hrs in hypoxic condition by HRE-dual luciferase reporter gene assay. An outline of the steps: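 Hep3B cells transiently co-transfected with pGL3-HRE-luciferase and pRL-CMV, after 24 h incubated under hypoxia with or without compound; luciferase activity measured after 24 h, ursolic acid as positive control; mean ± SD of three independent experiments.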
`C[C@H]1[C@H](C)CC[C@]2(C(=O)OCc3c(Cl)cccc3Cl)CC[C@]3(C)C(=CC[C@@H]4[C@@]5(C)CC/C(=N\NC(=N)N)C(C)(C)[C@@H]5CC[C@]43C)[C@H]12` showed an IC50 of 13.3 µM.
As for `C[C@H]1[C@H](C)CC[C@]2(C(=O)O)CC[C@]3(C)C(=CC[C@@H]4[C@@]5(C)CC(=C\c6ccccc6Br)/C(=N\NC(=N)N)C(C)(C)[C@@H]5CC[C@]43C)[C@H]12`, the IC50 was greater than 100 µM.
Regarding `C[C@H]1[C@H](C)CC[C@]2(C(=O)O)CC[C@]3(C)C(=CC[C@@H]4[C@@]5(C)CC/C(=N\NC(=N)N)C(C)(C)[C@@H]5CC[C@]43C)[C@H]12`, the IC50 is greater than 100 µM.
Regarding `C[C@H]1[C@H](C)CC[C@]2(C(=O)O)CC[C@]3(C)C(=CC[C@@H]4[C@@]5(C)CC/C(=N\NC(N)=S)C(C)(C)[C@@H]5CC[C@]43C)[C@H]12`, the midpoint of inhibition, the IC50, lay at 88.8 µM. That is a double-digit micromolar value.
As to `COC(=O)[C@]12CC[C@@H](C)[C@H](C)[C@H]1C1=CC[C@@H]3[C@@]4(C)CC/C(=N\NC(=N)N)C(C)(C)[C@@H]4CC[C@@]3(C)[C@]1(C)CC2`, the IC50 was found to be 6.7 µM. This IC50 lies about 13-fold lower than the previous one.
As to `CCOC(=O)[C@]12CC[C@@H](C)[C@H](C)[C@H]1C1=CC[C@@H]3[C@@]4(C)CC/C(=N\NC(=N)N)C(C)(C)[C@@H]4CC[C@@]3(C)[C@]1(C)CC2`, the IC50 was greater than 100 µM.
On to `C[C@H]1[C@H](C)CC[C@]2(C(=O)OCc3cccc(Cl)c3)CC[C@]3(C)C(=CC[C@@H]4[C@@]5(C)CC/C(=N\NC(=N)N)C(C)(C)[C@@H]5CC[C@]43C)[C@H]12`, for which the concentration for half-maximal inhibition (IC50) was 30.3 µM.
Regarding `Cc1ccc(COC(=O)[C@]23CC[C@@H](C)[C@H](C)[C@H]2C2=CC[C@@H]4[C@@]5(C)CC/C(=N\NC(=N)N)C(C)(C)[C@@H]5CC[C@@]4(C)[C@]2(C)CC3)cc1`, the IC50 is 10.3 µM.
`C[C@H]1[C@H](C)CC[C@]2(C(=O)O)CC[C@]3(C)C(=CC[C@@H]4[C@@]5(C)CC(=C\c6ccccc6Cl)/C(=N\NC(=N)N)C(C)(C)[C@@H]5CC[C@]43C)[C@H]12` registered an IC50 greater than 100 µM.
`C[C@H]1[C@H](C)CC[C@]2(C(=O)O)CC[C@]3(C)C(=CC[C@@H]4[C@@]5(C)CC(=C\c6cccc(Cl)c6)/C(=N\NC(=N)N)C(C)(C)[C@@H]5CC[C@]43C)[C@H]12`: the IC50 is greater than 100 µM.
Then `C[C@H]1[C@H](C)CC[C@]2(C(=O)O)CC[C@]3(C)C(=CC[C@@H]4[C@@]5(C)CC(=C\c6ccc(F)cc6)/C(=N\NC(=N)N)C(C)(C)[C@@H]5CC[C@]43C)[C@H]12`, with greater than 100 µM; and `C[C@H]1[C@H](C)CC[C@]2(C(=O)O)CC[C@]3(C)C(=CC[C@@H]4[C@@]5(C)CC(=C\c6cccc(Br)c6)/C(=N\NC(=N)N)C(C)(C)[C@@H]5CC[C@]43C)[C@H]12`, with 75.4 µM.
Turning to `C[C@H]1[C@H](C)CC[C@]2(C(=O)O)CC[C@]3(C)C(=CC[C@@H]4[C@@]5(C)CC(=C\c6c(Cl)cccc6Cl)/C(=N\NC(=N)N)C(C)(C)[C@@H]5CC[C@]43C)[C@H]12`, the IC50 was greater than 100 µM.
`Cc1ccc(/C=C2\C[C@]3(C)[C@H]4CC=C5[C@@H]6[C@@H](C)[C@H](C)CC[C@]6(C(=O)O)CC[C@@]5(C)[C@]4(C)CC[C@H]3C(C)(C)\C2=N\NC(=N)N)cc1` displayed an IC50 greater than 100 µM.
`C[C@H]1[C@H](C)CC[C@]2(C(=O)O)CC[C@]3(C)C(=CC[C@@H]4[C@@]5(C)CC(=C\c6ccco6)/C(=N\NC(=N)N)C(C)(C)[C@@H]5CC[C@]43C)[C@H]12`: the IC50 is greater than 100 µM.
Take `C[C@H]1[C@H](C)CC[C@]2(C(=O)O)CC[C@]3(C)C(=CC[C@@H]4[C@@]5(C)CC(=C\c6cccs6)/C(=N\NC(=N)N)C(C)(C)[C@@H]5CC[C@]43C)[C@H]12`: the IC50 worked out at 22.8 µM.
Then `CCCCCOC(=O)[C@]12CC[C@@H](C)[C@H](C)[C@H]1C1=CC[C@@H]3[C@@]4(C)CC/C(=N\NC(=N)N)C(C)(C)[C@@H]4CC[C@@]3(C)[C@]1(C)CC2`, with greater than 100 µM; and `C[C@H]1[C@H](C)CC[C@]2(C(=O)O)CC[C@]3(C)C(=CC[C@@H]4[C@@]5(C)CC(=C\c6ccccc6)/C(=N\NC(=N)N)C(C)(C)[C@@H]5CC[C@]43C)[C@H]12`, with 37.8 µM.
Compound `C[C@H]1[C@H](C)CC[C@]2(C(=O)O)CC[C@]3(C)C(=CC[C@@H]4[C@@]5(C)CC(=C\c6cccc7ccccc67)/C(=N\NC(=N)N)C(C)(C)[C@@H]5CC[C@]43C)[C@H]12` gave an IC50 greater than 100 µM.
`C[C@H]1[C@H](C)CC[C@]2(C(=O)OCc3ccc(Cl)cc3)CC[C@]3(C)C(=CC[C@@H]4[C@@]5(C)CC/C(=N\NC(=N)N)C(C)(C)[C@@H]5CC[C@]43C)[C@H]12` had an IC50 of 21.1 µM.
Then `C[C@H]1[C@H](C)CC[C@]2(C(=O)O)CC[C@]3(C)C(=CC[C@@H]4[C@@]5(C)CC(=C\c6ccc(Cl)cc6Cl)/C(=N\NC(=N)N)C(C)(C)[C@@H]5CC[C@]43C)[C@H]12`, with 90.4 µM; and `C[C@H]1[C@H](C)CC[C@]2(C(=O)O)CC[C@]3(C)C(=CC[C@@H]4[C@@]5(C)CC/C(=N\NC(N)=O)C(C)(C)[C@@H]5CC[C@]43C)[C@H]12`, with 13.3 µM; and `C[C@H]1[C@H](C)CC[C@]2(C(=O)OCc3ccc(Cl)cc3Cl)CC[C@]3(C)C(=CC[C@@H]4[C@@]5(C)CC/C(=N\NC(=N)N)C(C)(C)[C@@H]5CC[C@]43C)[C@H]12`, with 40.5 µM.
The compound `C[C@H]1[C@H](C)CC[C@]2(C(=O)O)CC[C@]3(C)C(=CC[C@@H]4[C@@]5(C)CC(=C\c6cccc(F)c6)/C(=N\NC(=N)N)C(C)(C)[C@@H]5CC[C@]43C)[C@H]12` registered an IC50 greater than 100 µM.
On to `C[C@H]1[C@H](C)CC[C@]2(C(=O)O)CC[C@]3(C)C(=CC[C@@H]4[C@@]5(C)CC(=C\c6ccc([N+](=O)[O-])cc6)/C(=N\NC(=N)N)C(C)(C)[C@@H]5CC[C@]43C)[C@H]12`, for which the IC50 is greater than 100 µM.
Then `C[C@H]1[C@H](C)CC[C@]2(C(=O)O)CC[C@]3(C)C(=CC[C@@H]4[C@@]5(C)CC(=C\c6ccccc6F)/C(=N\NC(=N)N)C(C)(C)[C@@H]5CC[C@]43C)[C@H]12`, with greater than 100 µM; and `C[C@H]1[C@H](C)CC[C@]2(C(=O)O)CC[C@]3(C)C(=CC[C@@H]4[C@@]5(C)CC[C@H](O)C(C)(C)[C@@H]5CC[C@]43C)[C@H]12` [3beta-hydroxyurs-12-en-28-oic acid], with greater than 100 µM.
